Calls of active or inactive are those of the source. No cut-off for these calls is given here.
Legend:
[1] = Stability in presence of porcine liver esterase assessed as esterase-mediated compound hydrolysis by measuring ratio of intact compounds and their corresponding acids in pH 7.4 phosphate buffer at 37 degC at 30 mins post incubation by RP-HPLC; format: ADME; conditions: pig, isolated protein, pH 7.4, 0.5 h
Outline: (§1)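 About 0.5 mg ester was incubated with 50 µL porcine liver esterase stock in 0.01 M phosphate buffer (pH 7.4, 1 mL) plus 10 µL acetone at 37 °C. Intact ester/acid peak-area ratio given as mean ± SD of two experiments.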

[2] = Stability in presence of porcine liver esterase assessed as esterase-mediated compound hydrolysis by measuring ratio of intact compounds and their corresponding acids in pH 7.4 phosphate buffer at 37 degC at 60 mins post incubation by RP-HPLC; format: ADME; conditions: pig, isolated protein, pH 7.4, 1 h; outline: as §1
[3] = system: RAW264.7; assay: Antiinflammatory activity in LPS-activated mouse RAW264.7 cells assessed as inhibition of nitric oxide production incubated for 24 hrs by ELISA; format: functional, cell-based; conditions: RAW264.7, 24 h, in the assay text read “by Griess reagent method” for “by ELISA”
Outline: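 RAW264.7 macrophages (DMEM, 10% FBS, penicillin/streptomycin, 37 °C, 5% CO2) treated with LPS plus compounds for 24 h. Nitrite in supernatant measured by Griess reagent (10 min, room temperature, dark), absorbance 540 nm, quantified against sodium nitrite standard curve. EC50 reported from triplicate experiments, mean ± SD.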

[4] = Cytotoxicity in mouse RAW264.7 cells after 24 hrs by MTT assay; format: cell-based; conditions: read-out: TC50
Outline: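 RAW264.7 cells in DMEM with 10% FBS were treated for 24 h, then incubated with MTT for 4 h. Formazan was dissolved in DMSO for 30 min and absorbance read at 540 nm. TC50 reported as mean ± SD of triplicate experiments.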

[5] = system: RAW264.7; assay: Selectivity index, ratio of TC50 for mouse RAW264.7 cells to EC50 for antiinflammatory activity in LPS-activated mouse RAW264.7 cells; format: functional
[6] = system: Rattus norvegicus; assay: Antiinflammatory activity in Sprague-Dawley rat assessed as inhibition of carrageenan-induced paw edema at 25 mg/kg, ip dosed 30 mins before carrageenan challenge measured before 6 hrs post carrageenan challenge; format: functional, organism-based; parameters: dose 25 mg/kg
Outline: (§2)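 Male Sprague–Dawley rats (140–160 g, 5 weeks old) received a single intraperitoneal dose in 5% cremophor/5% ethanol in PBS, with vehicle as control. 30 min later, 0.1 mL of 1% carrageenan in saline was injected subplantar into the right hind paw, with saline in the left. Paw volume was measured by plethysmometer at 0, 0.5, 1, 2, 4, 6 and 24 h.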

[7] = system: Rattus norvegicus; assay: Antiinflammatory activity in Sprague-Dawley rat assessed as inhibition of carrageenan-induced paw edema at 25 mg/kg, ip dosed 30 mins before carrageenan challenge measured at 24 hrs post carrageenan challenge; format: functional; conditions: route intraperitoneal; outline: as §2
[8] = system: Rattus norvegicus; assay: Antiinflammatory activity in Sprague-Dawley rat assessed as inhibition of carrageenan-induced paw edema at 50 mg/kg, ip dosed 30 mins before carrageenan challenge; format: functional, organism-based; parameters: dose 50 mg/kg; outline: as §2
[9] = system: Rattus norvegicus; assay: Antiinflammatory activity in Sprague-Dawley rat assessed as inhibition of carrageenan-induced paw edema at 50 mg/kg, ip dosed 30 mins before carrageenan challenge measured before 6 hrs post carrageenan challenge; format: functional, organism-based; parameters: dose 50 mg/kg; outline: as §2
[10] = system: Rattus norvegicus; assay: Antiinflammatory activity in Sprague-Dawley rat assessed as inhibition of carrageenan-induced paw edema at 50 mg/kg, ip dosed 30 mins before carrageenan challenge measured at 24 hrs post carrageenan challenge; format: functional; outline: as §2

Row | Structure (SMILES) | Ratio [1] | Ratio [2] | EC50 [3] [µM] | CC50 at 24 h [4] [µM] | Ratio [5] | Activity [6] | inhibition in vivo at 25 mg/kg [7] [%] | Activity [8] | Activity [9] | inhibition [10] | inhibition in vivo at 50 mg/kg ([10]; route intraperitoneal) [%]
1 | CC/C=C\C[C@H]1C(=O)C=C[C@H]1CC(=O)OCCOCCO | 5.9 | 3.1 | 36 | 166 | 5 | – | – | – | – | – | –
2 | CC/C=C\C[C@H]1C(=O)C=C[C@H]1CC(=O)OCCCC | 0 | – | 23 | 31 | 1 | – | – | – | – | – | –
3 | CC/C=C\C[C@H]1C(=O)C=C[C@H]1CC(=O)OCCOCCOC | 0.3 | 0 | 33 | 161 | 5 | – | – | – | – | – | –
4 | COc1ccc2c(c1)c(CC(=O)O)c(C)n2C(=O)c1ccc(Cl)cc1 [INDOMETHACIN] | – | – | – | – | – | Active | 57.1 | – | – | – | –
5 | CC/C=C\C[C@H]1C(=O)C=C[C@H]1CC(=O)OC1CCCCC1 | 4.1 | 1.1 | 22 | 31 | 2 | – | – | – | – | – | –
6 | CC/C=C\CC1C(=O)C=CC1CC(=O)OC (stereo not given) | 0.1 | 0 | 19 | 140 | 7 | – | – | – | – | – | –
7 | CC/C=C\C[C@H]1C(=O)C=C[C@H]1CC(=O)Oc1ccc(O)cc1 | 0 | – | 23 | 49 | 2 | – | – | – | – | – | –
8 | CC/C=C\C[C@H]1C(=O)C(Cl)=C[C@H]1CC(=O)OCCO | – | – | 0.58 | 6.25 | 10.8 | – | – | Active | inactive | – | 62.4
9 | CC/C=C\C[C@H]1C(=O)C=C[C@H]1CC(=O)Oc1ccccc1 | 0 | – | 33 | 158 | 5 | – | – | – | – | – | –
10 | CC/C=C\C[C@H]1C(=O)C=C[C@H]1CC(=O)OC(C)c1ccccc1 (stereo not given in full) | 1.4 | 0.4 | 18 | 31 | 2 | – | – | – | – | – | –
11 | CC/C=C\C[C@H]1C(=O)C=C[C@H]1CC(=O)OCCCCC | 0 | – | 25 | 37 | 1 | – | – | – | – | – | –
12 | CC/C=C\C[C@H]1C(=O)C=C[C@H]1CC(=O)OCc1ccccc1 | 0.2 | 0 | 20 | 31 | 1 | – | – | – | – | – | –
13 | CC/C=C\C[C@H]1C(=O)C=C[C@H]1CC(=O)OCCOCCOCCOC | 0.3 | 0 | 35 | 163 | 5 | – | – | – | – | – | –
14 | CC/C=C\C[C@H]1C(=O)C=C[C@H]1CC(=O)OCCC | 0 | – | 23 | 35 | 1 | – | – | – | – | – | –

Continued by falling EC50 [3], values first:

Row | Ratio [1] | Ratio [2] | EC50 [3] [µM] | Structure (SMILES) | CC50 at 24 h [4] [µM] | Ratio [5] | Activity [6] | inhibition in vivo at 25 mg/kg [7] [%] | Activity [8] | Activity [9] | inhibition [10] | inhibition in vivo at 50 mg/kg ([10]; route intraperitoneal) [%]
15 | 7.6 | 3.5 | 42 | CC/C=C\C[C@H]1C(=O)C=C[C@H]1CC(=O)OCCOCCOCCO | 162 | 4 | – | – | – | – | – | –
16 | 0 | – | 32 | CC/C=C\C[C@H]1C(=O)C=C[C@H]1CC(=O)Oc1ccccc1OC | 161 | 5 | – | – | – | – | – | –
17 | 0.1 | 0 | 27 | CC/C=C\C[C@H]1C(=O)C=C[C@H]1CC(=O)OCCOC | 160 | 6 | – | – | – | – | – | –
18 | 1.7 | 0.7 | 24 | CC/C=C\C[C@H]1C(=O)C=C[C@H]1CC(=O)OCCO | 161 | 7 | – | – | – | – | – | –
19 | 0.5 | 0.2 | 23 | CC/C=C\C[C@H]1C(=O)C=C[C@H]1CC(=O)OC(C)COC (stereo not given in full) | 161 | 7 | – | – | – | – | – | –
20 | 0.4 | 0.1 | 22 | CC/C=C\C[C@H]1C(=O)C=C[C@H]1CC(=O)OC(C)CC (stereo not given in full) | 53 | 2 | – | – | – | – | – | –
21 | 0 | – | 20 | CC/C=C\C[C@H]1C(=O)C=C[C@H]1CC(=O)OCC | 146 | 7 | – | – | – | – | – | –
22 | 11.2 | 9.8 | 20 | CC/C=C\C[C@H]1C(=O)C=C[C@H]1CC(=O)OC(C)(C)C | 33 | 1 | – | – | – | – | – | –
23 | 0.5 | 0.1 | 20 | CC/C=C\C[C@H]1C(=O)C=C[C@H]1CC(=O)OC(C)C | 58 | 3 | – | – | – | – | – | –
24 | – | – | 0.83 | CC/C=C\C[C@H]1C(=O)C(Cl)=C[C@H]1CC(=O)OC(C)(C)C | 11.5 | 13.9 | – | – | Active | inactive | Active | –
25 | – | – | 0.65 | CC/C=C\C[C@H]1C(=O)C(Cl)=C[C@H]1CC(=O)OC1CCCCC1 | 9.69 | 14.9 | – | – | – | – | – | –

Source: ChEMBL document CHEMBL2046437, “In vitro stability and in vivo anti-inflammatory efficacy of synthetic jasmonates” (Bioorg Med Chem, 2012)
